Measured values as given in article PMC5429141 (Nature structural & molecular biology, 2016).

How the values were obtained:
[1] = test system: EcTrmD D177*A; test: Pre-steady-state methyl transfer kinetics, D177*A mutant; type: biochemical, E. coli; conditions: D177*A relative to wild-type enzyme
[2] = test system: EcTrmD P89A; test: Pre-steady-state methyl transfer kinetics, P89A mutant; type: biochemical, E. coli; conditions: P89A relative to wild-type enzyme
[3] = test system: EcTrmD Y136A; test: Pre-steady-state methyl transfer kinetics, Y136A mutant; type: biochemical, E. coli; conditions: Y136A relative to wild-type enzyme
[4] = molecular target: wild-type EcTrmD (Escherichia coli, UniProt P0A873); type: biochemical, E. coli; conditions: single turnover, 37 °C
Sequence of wild-type EcTrmD (P0A873 whole entry): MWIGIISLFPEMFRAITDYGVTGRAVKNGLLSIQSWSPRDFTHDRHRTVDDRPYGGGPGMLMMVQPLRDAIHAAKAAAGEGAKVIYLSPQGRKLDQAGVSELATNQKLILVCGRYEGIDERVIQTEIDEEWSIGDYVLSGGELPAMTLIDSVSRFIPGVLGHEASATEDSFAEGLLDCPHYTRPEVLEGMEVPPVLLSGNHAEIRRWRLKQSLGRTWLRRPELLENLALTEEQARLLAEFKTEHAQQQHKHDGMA

[5] = test system: EcTrmD G134A; test: Pre-steady-state methyl transfer kinetics, G134A mutant; type: biochemical, E. coli; conditions: G134A relative to wild-type enzyme
[6] = molecular target: wild-type TrmD dimer (Escherichia coli, UniProt P0A873); test: Fluorescence titration; type: binding, E. coli; conditions: wild-type enzyme; room temperature; pH 8.0
Sequence of wild-type TrmD dimer (P0A873 whole entry): as above
Summary of the method: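 His-tagged enzyme expressed in E. coli SG13009 and purified by cobalt-affinity and MonoQ ion-exchange chromatography. Concentration was measured by Bradford against BSA and corrected for active dimer fraction. Increasing AdoMet was added to the dimer, and intrinsic Trp fluorescence quenching was followed with excitation at 295 nm and emission at 304–400 nm.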

[7] = test system: EcTrmD H180*A; test: Pre-steady-state methyl transfer kinetics, H180*A mutant; type: biochemical, E. coli; conditions: H180*A relative to wild-type enzyme
[8] = test system: EcTrmD Y86A; test: Pre-steady-state methyl transfer kinetics, Y86A mutant; type: biochemical, E. coli; conditions: Y86A relative to wild-type enzyme
[9] = test system: EcTrmD Y115F; test: Pre-steady-state methyl transfer kinetics, Y115F mutant; type: biochemical, E. coli; conditions: Y115F relative to wild-type enzyme
[10] = test system: EcTrmD Q90A; test: Pre-steady-state methyl transfer kinetics, Q90A mutant; type: biochemical, E. coli; conditions: Q90A relative to wild-type enzyme
[11] = test system: EcTrmD E116A; test: Pre-steady-state methyl transfer kinetics, E116A mutant; type: biochemical, E. coli; conditions: E116A relative to wild-type enzyme
[12] = test system: EcTrmD G55A; test: Pre-steady-state methyl transfer kinetics, G55A mutant; type: biochemical, E. coli; conditions: G55A relative to wild-type enzyme
[13] = test system: EcTrmD G59A; test: Pre-steady-state methyl transfer kinetics, G59A mutant; type: biochemical, E. coli; conditions: G59A relative to wild-type enzyme
[14] = test system: EcTrmD D169*A; test: Pre-steady-state methyl transfer kinetics, D169*A mutant; type: biochemical, E. coli; conditions: D169*A relative to wild-type enzyme
[15] = test system: EcTrmD G141A; test: Pre-steady-state methyl transfer kinetics, G141A mutant; type: biochemical, E. coli; conditions: G141A relative to wild-type enzyme
[16] = test system: EcTrmD P89W; test: Pre-steady-state methyl transfer kinetics, P89W mutant; type: biochemical, E. coli; conditions: P89W relative to wild-type enzyme
[17] = molecular target: TrmD Y115A dimer (Escherichia coli, UniProt P0A873, Y115A); type: binding, E. coli; conditions: Y115 mutant; room temperature; pH 8.0
Sequence of TrmD Y115A dimer (P0A873 whole entry Y115A): as the sequence (P0A873 whole entry) above, with Y115A counted along it

[18] = test system: EcTrmD R154A; test: Pre-steady-state methyl transfer kinetics, R154A mutant; type: biochemical, E. coli; conditions: R154A relative to wild-type enzyme
[19] = test system: EcTrmD S170*A; test: Pre-steady-state methyl transfer kinetics, S170*A mutant; type: biochemical, E. coli; conditions: S170*A relative to wild-type enzyme
[20] = test system: EcTrmD Y115A; test: Pre-steady-state methyl transfer kinetics, Y115A mutant; type: biochemical, E. coli; conditions: Y115A relative to wild-type enzyme

## C[S+](CC[C@H](N)C(=O)[O-])C[C@H]1O[C@@H](n2cnc3c(N)ncnc32)[C@H](O)[C@@H]1O (some centres unmarked) [AdoMet, S-adenosyl methionine]
[1]
  fold-change in Kd (AdoMet), decrease in AdoMet binding: 9.0 fold
[2]
  fold-change in Kd (AdoMet), effect on AdoMet binding: 2.6 fold
[3]
  fold-change in Kd (AdoMet), decrease in AdoMet binding: 8.4 fold
[4]
  kchem from enzyme titration of AdoMet: 0.113 ± 0.003 s⁻¹
[5]
  fold-change in Kd (AdoMet), decrease in AdoMet binding: 19.0 fold
[6]
  binding stoichiometry of AdoMet per dimer: two molecules of AdoMet per dimer
[7]
  fold-change in Kd (AdoMet), decrease in AdoMet binding: 4.4 fold
[8]
  fold-change in Kd (AdoMet), effect on AdoMet binding: 2.8 fold
[9]
  fold-change in Kd (AdoMet), effect on AdoMet binding: 8.0 fold
[10]
  fold-change in Kd (AdoMet), effect on AdoMet binding: 1.2 fold
[11]
  fold-change in Kd (AdoMet), effect on AdoMet binding: 6.0 fold
[12]
  fold-change in Kd (AdoMet), effect on AdoMet binding: 12.8 fold
[13]
  fold-change in Kd (AdoMet), effect on AdoMet binding: 3.2 fold
[14]
  effect on AdoMet binding: neither had an effect
[15]
  fold-change in Kd (AdoMet), decrease in AdoMet binding: 32.2 fold
[16]
  fold-change in Kd (AdoMet), effect on AdoMet binding: 23 fold
[17]
  binding stoichiometry of AdoMet per dimer: two molecules of AdoMet per dimer
[18]
  effect on AdoMet binding: neither had an effect
[19]
  fold-change in Kd (AdoMet), decrease in AdoMet binding: 2.6 fold
[20]
  fold-change in Kd (AdoMet), effect on AdoMet binding: 6.3 fold
